Source: ChEMBL document CHEMBL1240337, “Identification of proteases that regulate erythrocyte rupture by the malaria parasite Plasmodium falciparum” (Nat Chem Biol, 2008)
The source made the active and inactive calls. The calls are words filed in the database; no cut-off is given here.

Tests used:
Plasmodium falciparum = assay: Antiplasmodial activity against Plasmodium falciparum infected in human erythrocytes assessed as effect on parasite morphology by Giemsa staining; format: functional, organism-based
Outline: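 Giemsa-stained thin blood films were read from schizonts exposed at 36 h post invasion to 10 µM inhibitor, to assess rupture and morphology.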

[1] = molecular target: T1, Cysteine proteinase falcipain-1 (Plasmodium falciparum 3D7) (UniProt Q8I6V0); assay: Inhibition of Plasmodium falciparum 3D7 falcipain-1 by fluorescence spectrophotometry
T1 sequence (whole entry): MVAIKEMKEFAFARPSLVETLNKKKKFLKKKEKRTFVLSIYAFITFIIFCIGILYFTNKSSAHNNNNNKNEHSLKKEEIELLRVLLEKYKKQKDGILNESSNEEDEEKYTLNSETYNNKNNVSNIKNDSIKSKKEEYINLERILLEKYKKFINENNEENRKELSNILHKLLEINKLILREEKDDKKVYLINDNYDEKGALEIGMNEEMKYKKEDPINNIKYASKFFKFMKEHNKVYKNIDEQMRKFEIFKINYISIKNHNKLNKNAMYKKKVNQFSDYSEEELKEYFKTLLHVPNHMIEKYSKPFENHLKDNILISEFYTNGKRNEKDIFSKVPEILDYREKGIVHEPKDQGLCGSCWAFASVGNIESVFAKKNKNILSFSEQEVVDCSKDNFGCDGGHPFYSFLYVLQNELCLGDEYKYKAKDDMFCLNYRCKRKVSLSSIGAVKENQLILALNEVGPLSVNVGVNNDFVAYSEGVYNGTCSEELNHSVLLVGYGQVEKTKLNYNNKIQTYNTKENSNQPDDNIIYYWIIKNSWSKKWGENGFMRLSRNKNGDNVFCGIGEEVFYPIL

[2] = molecular target: T2, Falcipain-3 (Plasmodium falciparum 3D7) (UniProt Q8IIL0); assay: Inhibition of Plasmodium falciparum 3D7 falcipain-3 by fluorescence spectrophotometry
T2 sequence (whole entry): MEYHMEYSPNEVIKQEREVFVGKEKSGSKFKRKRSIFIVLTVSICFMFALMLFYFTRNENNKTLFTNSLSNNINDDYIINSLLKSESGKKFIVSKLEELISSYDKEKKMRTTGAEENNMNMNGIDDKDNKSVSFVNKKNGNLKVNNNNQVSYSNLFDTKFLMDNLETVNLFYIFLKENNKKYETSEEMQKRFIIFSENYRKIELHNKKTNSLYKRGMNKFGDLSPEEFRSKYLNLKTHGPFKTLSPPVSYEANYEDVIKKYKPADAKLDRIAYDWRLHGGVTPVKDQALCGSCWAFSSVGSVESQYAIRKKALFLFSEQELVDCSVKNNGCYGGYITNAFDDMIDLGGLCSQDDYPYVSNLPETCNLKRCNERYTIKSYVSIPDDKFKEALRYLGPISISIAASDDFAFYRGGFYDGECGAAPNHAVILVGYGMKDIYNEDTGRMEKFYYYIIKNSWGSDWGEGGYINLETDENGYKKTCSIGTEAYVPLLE

Row | Structure (SMILES) | Activity (Plasmodium falciparum) | inhibition [1] | inhibition [2]
1 | CCC[C@H](N)C(=O)N[C@H](/C=C/S(=O)(=O)c1ccccc1)CCc1ccccc1 | inactive | Active | Active
2 | C[C@H](N)C(=O)N[C@H](/C=C/S(=O)(=O)c1ccccc1)CCc1ccccc1 | inactive | Active | Active
